This is an account of results in ChEMBL document CHEMBL5038582, “Adamantyl Isothiocyanates as Mutant p53 Rescuing Agents and Their Structure-Activity Relationships” (J Med Chem, 2021).

Activity calls are given as the source filed them. The calls are words filed in the database; no cut-off is given here.

The test system of test [1] is MDA-MB-468. In words: Antiproliferative activity against human MDA-MB-468 cells transfected with p53 siRNA assessed as inhibition of cell growth at 5 to 25 uM measured after 24 hrs by WST-1 assay. It is filed as functional, cell-based. To be noted: dose 5-25 µM. Put shortly:
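MDA-MB-468 cells plated at 50-60% confluence 24 h before transfection. p53 SMARTpool or non-specific siRNA (0.430 nmol) given with Lipofectamine 2000 in Opti-MEM for 5 h, repeated after 24 h. Drug or DMSO added 72 h after the first transfection. Proliferation read by WST-1, % of DMSO control.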

Test [2] relates to MDA-MB-468. In words: Induction of apoptosis in human MDA-MB-468 cells expressing p53 R273H mutant assessed fold increase in number of Annexin-V stained cells at 6 to 12 uM incubated for 24 hrs by AnnexinV-FITC and PI staining based flow cytometry relative to control. The class given is functional. Particulars: dose 6-12 µM. Put shortly: (§1)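 24 h treatment, DMSO control. Cells scraped, washed in PBS, then given fluorochrome-conjugated Annexin V for 15 min at RT in the dark, followed by PI (0.1 µg/ml) in binding buffer. Read by flow cytometry on LSRFortessa. Annexin V-positive cells expressed relative to the DMSO control.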
(In general: A flow cytometer gives signals particle by particle.)

A further test relates to MDA-MB-231. In words: Induction of apoptosis in human MDA-MB-231 cells expressing p53 R280K mutant assessed fold increase in number of Annexin-V stained cells at 6 to 12 uM incubated for 24 hrs by AnnexinV-FITC and PI staining based flow cytometry relative to control. It is filed as functional. Particulars: dose 6-12 µM. In outline: as §1
In a further test the test system is MCF7. In words: Downregulation of p53 expression in human MCF7 cells at 6 to 12 uM measured after 24 hrs by immunoblot analysis. The class given is functional, cell-based. To be noted: dose 6-12 µM. In outline:
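24 h exposure to 6 or 12 μM, DMSO control. Lysis in Tris pH 8.0/NaCl/glycerol/NP-40/EDTA buffer with protease inhibitors. 20 µg (MDA-MB-231, MDA-MB-468) or 50 µg (MCF-7) of lysate run on 4-12% SDS-PAGE. Blot probed with p53 DO-1, GAPDH used for reprobe/loading. Triplicate experiments.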
Background: In western blotting, separated proteins are transferred to a membrane and probed.

In the case of `S=C=NCCCC12CC3CC(CC(C3)C1)C2`, the outcome with MDA-MB-468 [1] was inactive. The “fold change (FC)” value in the test with MDA-MB-468 [2] and in the test on MDA-MB-231 was 2 throughout. For the same compound, the inhibition entry in the test with MCF7 was “inactive”.
